# High-throughput results as filed in PubChem BioAssay.
# Only some compounds are listed: those with a hit (about 1.6% of all), similar ones and a draw of the others.
# Scp1 inh: Scp-1 phosphatase inhibitors, primary screen, biochemical, colorimetric, uHTS | Recombinant Scp1, phosphopeptide, malachite green phosphate absorbance | AID 493091, 2011 | 340,000 tested, 0.88% active | inhibition, % at 20 µM | Carboxy-terminal domain RNA polymerase II polypeptide A small phosphatase 1 (Homo …;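 active means inhibition above about 50% at 20 µM, limit read from the data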
#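 assay system = SCP-1 phosphatase catalytic domain, residues 76-261 | buffer or medium = 50 mM Tris acetate pH 5.5, 0.005% Tween-20, 10 mM MgCl2 | incubation = enzyme reaction 45 min at room temperature, colour 5 min, stabilisation 30 min | signal = Phosphate-binding colour reagent, absorbance read at 630 nm | measure = % inhibition at 20 µM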
# STEP inh: STEP phosphatase inhibitors, primary screen, biochemical, fluorescence intensity, uHTS; recombinant STEP, OMFP fluorogenic substrate; AID 588621, 2011; inhibition, % at 20 µM; Tyrosine-protein phosphatase non-receptor type 5 (Homo sapiens), P54829; 360,000 tested, 0.25% active;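 active means inhibition at 20 µM, scaled per plate between control wells, above about 37%, limit read from the data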
# Target sequence (P54829 whole entry, looked up): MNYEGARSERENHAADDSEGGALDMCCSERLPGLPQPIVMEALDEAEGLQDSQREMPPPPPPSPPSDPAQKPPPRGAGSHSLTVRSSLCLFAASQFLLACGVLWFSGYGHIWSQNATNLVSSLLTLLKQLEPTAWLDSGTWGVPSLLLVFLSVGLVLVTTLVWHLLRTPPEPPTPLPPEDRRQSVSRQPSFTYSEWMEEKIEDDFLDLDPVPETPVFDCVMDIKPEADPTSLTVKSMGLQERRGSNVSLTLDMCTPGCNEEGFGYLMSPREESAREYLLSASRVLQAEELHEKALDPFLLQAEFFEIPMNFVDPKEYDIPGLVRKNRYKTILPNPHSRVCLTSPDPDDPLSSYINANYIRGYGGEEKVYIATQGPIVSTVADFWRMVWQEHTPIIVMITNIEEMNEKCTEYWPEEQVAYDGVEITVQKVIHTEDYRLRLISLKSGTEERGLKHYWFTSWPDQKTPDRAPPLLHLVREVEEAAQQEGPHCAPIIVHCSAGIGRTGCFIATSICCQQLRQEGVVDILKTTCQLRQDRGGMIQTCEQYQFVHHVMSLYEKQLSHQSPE
#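 Also added – OMFP at 25 µM · Test system – STEP tyrosine phosphatase · Technique – FITC-channel fluorescence of OMFP product · Schedule – 20 min at room temperature, dark · Evaluation – control-normalized % inhibition with plate pattern correction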
# SUMO1 PPI mod: modulators of SUMO1 protein-protein interactions, primary screen, biochemical, uHTS | SUMO1 binding to a labelled peptide, TR-FRET, 1 h | inhibition, % at 20 µM | 360,000 tested, 0.33% active; in the data active means inhibition above about 37%
# Target sequence (P63165 whole entry, looked up): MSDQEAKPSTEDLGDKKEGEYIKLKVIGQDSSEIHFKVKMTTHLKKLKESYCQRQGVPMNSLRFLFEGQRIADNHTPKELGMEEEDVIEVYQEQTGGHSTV
# DNMT1 inh: human DNMT1 methyltransferase inhibitors, primary screen, biochemical, molecular beacon, fluorescence, HinP1I cleavage, uHTS. inhibition (reported as % activation of signal), % at 10 µM. AID 588458, 2011. 360,000 tested, 0.83% active; in the data active means inhibition above about 50%
# F508del corr: F508del CFTR correction, initial screen, CFBE line, single point. CFBE cells, YFP halide quenching; stimulated with forskolin plus potentiator P3; % fluorescence drop versus neutral controls. activity (quench increase), % at 7.58 µM. 350,000 tested, 0.36% active. AID 720511, 2013;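 active means mean added fluorescence quench of at least 8% versus neutral control, with both replicates also reaching 8%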;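 further: cells transiently co-express mutant CFTR-F508del with the halide-sensitive YFP; corrector assay measuring rescue of mutant channel to the surface after 24 h compound exposure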
# LMPTP block: LMPTP phosphatase inhibitors, primary screen, biochemical, fluorescence intensity, uHTS. Low molecular weight phosphotyrosine protein phosphatase (Homo sapiens), P24666. recombinant LMPTP-A, OMFP fluorogenic substrate. inhibition, % at 20 µM. 360,000 tested, 0.22% active;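 active means compounds that cut the enzyme signal by at least half of the control window in the single-dose screen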
#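 Assay system: LMPTP-A, protein tyrosine phosphatase of low molecular weight / Medium: pH 6.0 Bis-Tris buffer with DTT and Triton X-100 / Schedule: 50 min enzyme reaction at room temperature, protected from light / Measured by: endpoint fluorescence intensity from OMFP dephosphorylation / Read-out basis: % inhibition relative to no-enzyme and uninhibited control wells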
# Numbers stand for hits; n = inactive; x = no result given.
SMILES,Scp1 inh,STEP inh,SUMO1 PPI mod,DNMT1 inh,F508del corr,LMPTP block
COc1ccc(S(=O)(=O)Cc2ccc(C(=O)N3CCN(c4cccc(C)c4)C(C)C3)o2)cc1 (stereo unspecified),n,n,n,n,9.3,n
CN1c2ccc(-c3cccc(C#N)c3)cc2[C@H]2[C@H](CCN2C(=O)CC2CC2)[C@H]1CO,x,x,x,x,n,x
Cc1cccc(N2CCN(C(=O)c3c(-c4ccccc4)noc3C)CC2)c1C,n,n,n,n,15,n
Cc1ccc(-c2cc(C(=O)Nc3ccccn3)c3ccccc3n2)o1,58,n,n,61,n,n
COc1ccc(-c2nnc(-c3ccc(F)cc3)o2)cc1,n,n,n,n,n,n
CO[C@@H]1CN(C)C(=O)c2cc(NS(C)(=O)=O)ccc2OC[C@@H](C)N(CC2CCOCC2)C[C@H]1C,x,x,x,x,n,x
CC(=O)Nc1cccc(-c2ccnc3c2CC(C)(C(=O)NCc2cccc(Cl)c2)O3)c1 (stereo unspecified),x,n,n,n,n,n
CC(=O)N(C)C[C@H]1Oc2cc(-c3ccncc3)ccc2S(=O)(=O)N([C@H](C)CO)C[C@H]1C,x,x,x,x,n,x
CC(=O)Nc1ccc(NC(=O)CCCc2c[nH]c3ccccc23)cc1,n,n,n,n,n,n
CC(C)(C)c1ccc(OCC(=O)Nc2ccc3c4c(cccc24)C(=O)NC3=O)cc1,n,n,n,n,20,n
NC(=O)N=Nc1c2[nH]c3ccccc3nc-2c2ccccc12,n,n,n,n,22,n
Cc1ccc(S(=O)(=O)Nc2cccc3c2O[C@@H](CN(C)S(=O)(=O)c2ccccc2)[C@H](C)CN([C@H](C)CO)C3=O)cc1,x,x,x,x,n,x
N=c1c2c(-c3ccccc3)c(-c3ccccc3)n(Cc3ccccc3)c2ncn1CCCn1ccnc1,n,n,n,n,x,57
COc1ccc(/C=N/Nc2nc(C(=O)O)cs2)cc1,n,n,n,n,n,64
CNC(CC(C)C)C(=O)NC1C(=O)NC(CC(N)=O)C(=O)NC2C(=O)NC3C(=O)NC(C(=O)NC(C(=O)O)c4cc(O)cc(O)c4-c4cc3ccc4O)C(O)c3ccc(c(Cl)c3)Oc3cc2cc(c3OC2OC(CO)C(O)C(O)C2OC2CC(C)(N)C(O)C(C)O2)Oc2ccc(cc2Cl)C1O (stereo unspecified),n,n,51,n,n,n
O=C(O)c1cn(C2CC2)c2cc(N3CCN(S(=O)(=O)c4ccc5c(c4)OCCO5)CC3)c(F)cc2c1=O,n,n,n,n,n,65
O=C1C(=O)c2cccnc2-c2ncccc21,x,n,n,112.0,n,55.8
CC1(C)C(/C=C/C=C/C=C/C=C2\N(CCCCS(=O)(=O)O)c3ccc4ccccc4c3C2(C)C)=[N+](CCCCS(=O)(=O)[O-])c2ccc3ccccc3c21,n,n,110,88,x,n
CC(C)NC(=O)Nc1ccc2c(c1)C(=O)N([C@H](C)CO)C[C@@H](C)[C@@H](CN(C)Cc1ccncc1)OCCCC[C@@H](C)O2,x,x,x,x,n,x
CS(=O)(=O)Nc1ccc2c(c1)[C@H]1C[C@@H](CC(=O)N3CCc4ccccc4C3)O[C@@H](CO)[C@H]1O2,x,x,x,x,n,x
CN(c1ccc(O)cc1)c1nc(-c2cccs2)cs1,n,n,n,n,12.6,n
Cc1ccc(NC(=O)c2cc(-c3ccc(C)o3)nc3ccccc23)cc1,n,n,n,n,x,n
CCOC(=O)c1cc(-c2cc3ccccc3o2)nc2c1c(=O)[nH]c(=O)n2CCOC,n,n,n,n,x,n
CCOC(=O)c1c(C)[nH]c(C)c1C(=O)COC(=O)c1ccc([N+](=O)[O-])s1,n,n,n,n,9.3,n
Cc1ccc(S(=O)(=O)Nc2ccc3c(c2)C(=O)N([C@@H](C)CO)C[C@@H](C)[C@@H](CN(C)C(=O)Nc2c(C)noc2C)OCCCC[C@@H](C)O3)cc1,x,x,x,x,n,x
SMILES,Scp1 inh,STEP inh,SUMO1 PPI mod,DNMT1 inh,F508del corr,LMPTP block
COc1ccc2c3c([nH]c2c1)[C@H](CO)N(C(=O)Nc1ccc(F)cc1)CC31CCN(S(=O)(=O)c2ccccc2)CC1,x,x,x,x,8.8,x
O=C(Nc1nc2c(Br)cc(Br)cc2c(=O)s1)c1ccco1,93,n,n,n,n,n
COc1cccc(C(=O)Nc2ccc3c(c2)C(=O)N(C)[C@H]2CC[C@@H](CC(=O)NCc4ccccc4F)O[C@H]2CO3)c1,x,x,x,x,n,x
C/C=C/c1ccc2c(c1)O[C@@H](CN(C)C(=O)Nc1cccc(F)c1)[C@H](C)CN([C@H](C)CO)S2(=O)=O,x,x,x,x,8.5,x
CCC(=O)c1ccc(OCC(=O)Nc2nc(C)cs2)cc1,n,n,n,n,n,n
COc1ccc(NC(=O)N(C)C[C@@H]2Oc3ncc(C#CCN(C)C)cc3C(=O)N([C@@H](C)CO)C[C@H]2C)cc1,x,x,x,x,n,x
O=C1/C(=C/c2cccs2)SC(=S)N1NS(=O)(=O)c1ccccc1,n,n,n,n,n,n
C[C@@H]1CCCCO[C@H](CN(C)Cc2ccc(C(=O)O)cc2)[C@H](C)CN([C@@H](C)CO)C(=O)c2cc(NC(=O)C3CCCCC3)ccc2O1,x,x,x,x,n,x
O=C(O)c1ccc(N2Cc3ccccc3C2)cc1O,71.2,n,n,n,x,n
CCCN(C)C[C@@H]1OCCCC[C@H](C)Oc2ccc(NC(=O)Nc3ccc4c(c3)OCO4)cc2C(=O)N([C@H](C)CO)C[C@@H]1C,x,x,x,x,n,x
Cc1cc(O)c2c(-c3ccccc3)cc(=O)oc2c1,n,n,n,n,x,n
COc1ccc2[nH]c3c(C)c4ccncc4c(C)c3c2c1,n,n,n,n,16,n
CN(C)CC(=O)Nc1ccc2c(c1)[C@H]1C[C@@H](CC(=O)NC3CCCCC3)O[C@@H](CO)[C@H]1O2,x,x,x,x,n,x
COC(=O)c1ccccc1NC(=O)c1noc2c1CCCC2,n,n,n,n,x,n
COc1ccc(CNc2oc(COc3ccc(Cl)cc3)nc2C#N)cc1,n,n,n,n,x,n
Cc1ccc(-n2c(C)cc(/C=N/Nc3ccc([N+](=O)[O-])cn3)c2C)cc1,101.9,n,n,n,x,n
CC1(C(=O)NCc2ccccc2)Cc2c(-c3ccc(C(N)=O)cc3)ccnc2O1 (stereo unspecified),x,n,n,n,14.5,n
CCN1/C(=C\c2ccc3cc(C)ccc3[n+]2CC)Sc2cc(C)c(C)cc21,n,n,n,n,62,n
